Active and inactive are the calls of the source. The calls are words filed in the database; no cut-off is given here.
Assays:
[1] = system: Streptococcus pyogenes; assay: Antimicrobial activity against Streptococcus pyogenes 345/1 assessed as zone of inhibition at 3905 uM incubated overnight at 37 degC; format: functional; settings: read-out: IZ
[2] = system: Escherichia coli; assay: Antimicrobial activity against Escherichia coli ATCC 25922 assessed as zone of inhibition at 3905 uM incubated overnight at 37 degC; format: functional, organism-based
Outline: (§1)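 Pure isolates screened against a panel of five bacteria and one fungus, each at a single concentration within 1639–5230 μM. A commercial antibiotic and antifungal agent were tested in parallel as references. Growth inhibition was recorded as the zone of inhibition.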

[3] = system: Staphylococcus aureus; assay: Antimicrobial activity against methicillin-resistant Staphylococcus aureus 344/2-32 assessed as zone of inhibition at 3905 uM incubated overnight at 37 degC; format: functional, organism-based
[4] = system: Candida albicans; assay: Antimicrobial activity against Candida albicans ATCC 10231 assessed as zone of inhibition at 3905 uM incubated overnight at 37 degC; format: functional, organism-based; outline: as §1
[5] = system: Pseudomonas aeruginosa; assay: Antimicrobial activity against Pseudomonas aeruginosa ATCC 27853 assessed as zone of inhibition at 3905 uM incubated overnight at 37 degC; format: functional, organism-based; outline: as §1
[6] = system: Staphylococcus aureus; assay: Antimicrobial activity against Staphylococcus aureus ATCC 25923 assessed as zone of inhibition at 3905 uM incubated overnight at 37 degC; format: functional, organism-based; outline: as §1
[7] = system: Staphylococcus aureus; assay: Antimicrobial activity against Staphylococcus aureus ATCC 25923 assessed as zone of inhibition at 3030 uM incubated overnight at 37 degC; format: functional, organism-based; outline: as §1
[8] = system: Pseudomonas aeruginosa; assay: Antimicrobial activity against Pseudomonas aeruginosa ATCC 27853 assessed as zone of inhibition at 3030 uM incubated overnight at 37 degC; format: functional; settings: read-out: IZ; outline: as §1
[9] = system: Staphylococcus aureus; assay: Antimicrobial activity against methicillin-resistant Staphylococcus aureus 344/2-32 assessed as zone of inhibition at 3030 uM incubated overnight at 37 degC; format: functional, organism-based
[10] = system: Streptococcus pyogenes; assay: Antimicrobial activity against Streptococcus pyogenes 345/1 assessed as zone of inhibition at 3030 uM incubated overnight at 37 degC; format: functional, organism-based; outline: as §1
[11] = system: Escherichia coli; assay: Antimicrobial activity against Escherichia coli ATCC 25922 assessed as zone of inhibition at 3030 uM incubated overnight at 37 degC; format: functional, organism-based; outline: as §1
[12] = system: Candida albicans; assay: Antimicrobial activity against Candida albicans ATCC 10231 assessed as zone of inhibition at 3030 uM incubated overnight at 37 degC; format: functional, organism-based; outline: as §1
[13] = system: Candida albicans; assay: Antimicrobial activity against Candida albicans ATCC 10231 assessed as zone of inhibition at 5230 uM incubated overnight at 37 degC; format: functional, organism-based
[14] = system: Pseudomonas aeruginosa; assay: Antimicrobial activity against Pseudomonas aeruginosa ATCC 27853 assessed as zone of inhibition at 3875 uM incubated overnight at 37 degC; format: functional; settings: read-out: IZ; outline: as §1
[15] = system: Escherichia coli; assay: Antimicrobial activity against Escherichia coli ATCC 25922 assessed as zone of inhibition at 3875 uM incubated overnight at 37 degC; format: functional, organism-based; outline: as §1
[16] = system: Candida albicans; assay: Antimicrobial activity against Candida albicans ATCC 10231 assessed as zone of inhibition at 3875 uM incubated overnight at 37 degC; format: functional, organism-based; outline: as §1
[17] = system: Streptococcus pyogenes; assay: Antimicrobial activity against Streptococcus pyogenes 345/1 assessed as zone of inhibition at 3875 uM incubated overnight at 37 degC; format: functional, organism-based
[18] = system: Staphylococcus aureus; assay: Antimicrobial activity against methicillin-resistant Staphylococcus aureus 344/2-32 assessed as zone of inhibition at 3875 uM incubated overnight at 37 degC; format: functional, organism-based
[19] = system: Staphylococcus aureus; assay: Antimicrobial activity against Staphylococcus aureus ATCC 25923 assessed as zone of inhibition at 3875 uM incubated overnight at 37 degC; format: functional; settings: read-out: IZ; outline: as §1
[20] = system: Pseudomonas aeruginosa; assay: Antimicrobial activity against Pseudomonas aeruginosa ATCC 27853 assessed as zone of inhibition at 3649 uM incubated overnight at 37 degC; format: functional; settings: read-out: IZ; outline: as §1
[21] = system: Escherichia coli; assay: Antimicrobial activity against Escherichia coli ATCC 25922 assessed as zone of inhibition at 3649 uM incubated overnight at 37 degC; format: functional, organism-based; outline: as §1
[22] = system: Candida albicans; assay: Antimicrobial activity against Candida albicans ATCC 10231 assessed as zone of inhibition at 3649 uM incubated overnight at 37 degC; format: functional, organism-based; outline: as §1
[23] = system: Streptococcus pyogenes; assay: Antimicrobial activity against Streptococcus pyogenes 345/1 assessed as zone of inhibition at 3649 uM incubated overnight at 37 degC; format: functional, organism-based
[24] = system: Staphylococcus aureus; assay: Antimicrobial activity against methicillin-resistant Staphylococcus aureus 344/2-32 assessed as zone of inhibition at 3649 uM incubated overnight at 37 degC; format: functional, organism-based
[25] = system: Staphylococcus aureus; assay: Antimicrobial activity against Staphylococcus aureus ATCC 25923 assessed as zone of inhibition at 3649 uM incubated overnight at 37 degC; format: functional, organism-based; outline: as §1
[26] = system: Candida albicans; assay: Antimicrobial activity against Candida albicans ATCC 10231 assessed as zone of inhibition at 2450 uM incubated overnight at 37 degC; format: functional, organism-based; outline: as §1
[27] = system: Pseudomonas aeruginosa; assay: Antimicrobial activity against Pseudomonas aeruginosa ATCC 27853 assessed as zone of inhibition at 2450 uM incubated overnight at 37 degC; format: functional, organism-based; outline: as §1
[28] = system: Staphylococcus aureus; assay: Antimicrobial activity against Staphylococcus aureus ATCC 25923 assessed as zone of inhibition at 2450 uM incubated overnight at 37 degC; format: functional, organism-based; outline: as §1
[29] = system: Streptococcus pyogenes; assay: Antimicrobial activity against Streptococcus pyogenes 345/1 assessed as zone of inhibition at 2450 uM incubated overnight at 37 degC; format: functional, organism-based; outline: as §1
[30] = system: Staphylococcus aureus; assay: Antimicrobial activity against methicillin-resistant Staphylococcus aureus 344/2-32 assessed as zone of inhibition at 2450 uM incubated overnight at 37 degC; format: functional, organism-based
[31] = system: Escherichia coli; assay: Antimicrobial activity against Escherichia coli ATCC 25922 assessed as zone of inhibition at 2450 uM incubated overnight at 37 degC; format: functional, organism-based; outline: as §1

O=C1C(c2ccccc2)=Cc2cccc3cccc1c23
zone of inhibition at 3905 µM [1]: 2 mm | inhibition zone (IZ) [2]: inactive | inhibition zone (IZ) [3]: inactive | inhibition zone (IZ) [4]: inactive | inhibition zone (IZ) [5]: inactive | inhibition zone (IZ) [6]: inactive

O=C(/C=C/c1ccc(O)cc1)c1c(O)cc(O)cc1O[C@@H]1O[C@H](CO)[C@@H](O)[C@H](O)[C@H]1O
inhibition zone (IZ) [7]: inactive | zone of inhibition at 3030 µM [8]: 2 mm | inhibition zone (IZ) [9]: inactive | inhibition zone (IZ) [10]: inactive | inhibition zone (IZ) [11]: inactive | inhibition zone (IZ) [12]: inactive

COC(=O)Nc1nc2ccccc2[nH]1
inhibition zone (IZ) [13]: inactive

O=C1C(=O)c2c(-c3ccccc3)ccc3cccc1c23
zone of inhibition at 3875 µM [14]: 1 mm | inhibition zone (IZ) [15]: inactive | inhibition zone (IZ) [16]: inactive | inhibition zone (IZ) [17]: inactive | inhibition zone (IZ) [18]: inactive | zone of inhibition at 3875 µM [19]: 2 mm

O=C1OC(=O)c2c(-c3ccccc3)ccc3cccc1c23
zone of inhibition at 3649 µM [20]: 2 mm | inhibition zone (IZ) [21]: inactive | inhibition zone (IZ) [22]: inactive | inhibition zone (IZ) [23]: inactive | inhibition zone (IZ) [24]: inactive | inhibition zone (IZ) [25]: inactive

COC(OC)c1cc(O)c2c(-c3cc(O)cc(O)c3)c(-c3ccc(O)cc3)oc2c1
inhibition zone (IZ) [26]: inactive | inhibition zone (IZ) [27]: inactive | inhibition zone (IZ) [28]: inactive | inhibition zone (IZ) [29]: inactive | inhibition zone (IZ) [30]: inactive | inhibition zone (IZ) [31]: inactive

Source: ChEMBL document CHEMBL3593182, “Phytochemical Investigation of the Constituents Derived from the Australian Plant Macropidia fuliginosa” (2015)
